Only some compounds are listed: those with a hit (about 3.1% of all), similar ones and a draw of the others.
PP5 inh: inhibitors of human protein phosphatase 5 (PP5); P53041; inhibition, % at 6.7 µM; purified PP5c, OMFP substrate fluorescence; hit rate 0.18% among 320,000;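 active means inhibition above the campaign's mean inhibition across all tested compounds plus 3 SD, cut at about 9.5% in these data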;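 further: 0% = DMSO only and 100% = 100 µM cantharidin control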
Target sequence (P53041 whole entry, looked up): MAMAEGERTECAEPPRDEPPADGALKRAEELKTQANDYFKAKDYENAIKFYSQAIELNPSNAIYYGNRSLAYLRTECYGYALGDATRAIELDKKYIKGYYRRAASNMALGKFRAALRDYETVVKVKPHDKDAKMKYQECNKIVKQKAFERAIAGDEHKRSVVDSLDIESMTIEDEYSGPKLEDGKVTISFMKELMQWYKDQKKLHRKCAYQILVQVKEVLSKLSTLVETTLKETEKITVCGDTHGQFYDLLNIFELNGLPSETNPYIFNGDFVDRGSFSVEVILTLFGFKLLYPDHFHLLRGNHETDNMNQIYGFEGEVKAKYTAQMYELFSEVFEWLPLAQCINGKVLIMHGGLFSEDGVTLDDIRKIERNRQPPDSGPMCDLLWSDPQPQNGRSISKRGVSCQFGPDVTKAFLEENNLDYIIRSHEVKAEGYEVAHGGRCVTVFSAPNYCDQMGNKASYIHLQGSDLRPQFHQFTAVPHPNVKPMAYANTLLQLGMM
Myeloid diff MLP: myeloid differentiation induction | calls only at 10 µM | hit rate 1% among 360,000 | ER-HoxA9 myeloid progenitors, lysozyme-GFP differentiation, flow cytometry;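 active means normalized GFP-positive differentiation at or above the plate's own cutoff, the solvent-only control mean plus 3 SD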;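 further: cells exposed to compound for four days before flow analysis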
NadD block: blocks S. aureus nicotinate mononucleotide adenylyltransferase | hit rate 0.78% among 360,000 | inhibition, % at 20 µM | AID 602399 | purified NadD enzyme, colorimetric absorbance read-out; in the data active means inhibition above about 26%
PP1 counter: counter-screen for PP5 inhibitors: inhibitors of human PP1-alpha. purified PP1alpha, OMFP fluorescence. hit rate 0.9% among 320,000. AID 2235. inhibition, % at 6.7 µM;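 active means inhibition above the mean inhibition of all tested compounds plus 3 SD, computed separately for each screening campaign, cut at about 15% in these data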
core dimer inh: blocks dimerization of HCV core protein. hit rate 0.33% among 300,000. TR-FRET GST/Flag-core106 dimerization, 1536-well. inhibition, % at 5 µM;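 active means inhibition above the mean of all tested compounds plus 3 SD, set per screening campaign, cut at about 45% in these data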
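Assay system – GST-tagged and Flag-tagged HCV core protein residues 1-106 · Quantity – core106 proteins, GST 13.5 nM and Flag 17 nM · Benchmarks – unlabelled core106 and no-GST-core106 wells · Read-out basis – percent inhibition of core106 dimerization signal · Detection – time-resolved FRET, ex 340 nm, em 617 and 671 nm · Schedule – 4 h at 22.5 °C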
Fh CTSL1 inh: blocks F. hepatica cathepsin L1 in PFM18AAP counter-screen; recombinant F. hepatica cathepsin L1, Z-Leu-Arg-MCA fluorescence; inhibition, % at 5.96 µM; hit rate 0.49% among 300,000;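 active means inhibition above the mean of all tested compounds plus 3 SD, set per screening campaign, cut at about 17% in these data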;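 further: 0% = plate median of test compound wells and 100% = 1 µM Z-Phe-Ala-diazomethylketone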
Active calls of the source: *; i = inactive; ? = inconclusive; nt = no result shown; + = active, no number.

SMILES	PP5 inh	Myeloid diff MLP	NadD block	PP1 counter	core dimer inh	Fh CTSL1 inh
Cc1cc(C(=O)OC(C)C(=O)N2CCc3ccccc32)ccc1[N+](=O)[O-] (centres undefined)	-0.5	i	0.9	-3.0	-0.9	3.5
CCc1ccccc1NC(=O)CCC(=O)OCC(=O)c1ccc(-c2ccccc2)cc1	-1.2	i	7.4	17.0*	11.7	-0.9
CNC(=O)c1cc(C(=O)c2ccc(C(F)(F)F)cc2)c[nH]1	-1.1	+	-0.3	-0.7	-2.9	2.6
Cc1cc(C)c2[nH]c(C)c(CN3CCCCCC3)c(=O)c2c1	0.1	+	1.0	-1.0	1.1	0.6
CC1CCC(C(=O)NC(C(=O)NCCN2CCC(C)CC2)C(C)C)CC1 (centres undefined)	nt	i	0.0	nt	nt	nt
CC(C)c1ccc2[nH]c3nc(SCC(=O)NC4CC4)nnc3c2c1	0.0	+	1.8	-1.9	7.8	0.9
CN1C(=O)C(O)(CC(=O)/C=C/C=C/c2ccccc2)c2ccccc21 (centres undefined)	1.2	i	3.5	-1.1	-1.4	32.5*
CC(C)(C)NC(=O)CSc1nc2ccc(NC(=O)CSc3nnnn3Cc3ccccc3)cc2s1	5.6	i	8.2	15.8*	21.7	-0.4
CCCOc1ccc(-c2c(C(=O)N/N=C/c3ccc(C)cc3)nnn2-c2nonc2N)cc1	1.7	i	-2.8	1.5	13.8	1.0
Cc1cccc(C)c1NC(=O)C1CCCN1S(=O)(=O)c1ccc(-c2ccc(=O)[nH]n2)s1 (centres undefined)	2.0	i	13.2	1.4	4.1	28.1*
COc1cc(OC)cc(C(=O)N[C@H](C(=O)NCc2ccccc2)C(C)C)c1	0.6	nt	-1.9	-2.4	-8.9	4.6
CCCCNC(=S)Nc1cccc(S(=O)(=O)NC2=NCCC2)c1	-1.1	i	-0.1	16.2*	-10.2	1.6
CCCCCC(=O)Nc1nc(C)c(-c2csc(Nc3cc(Cl)ccc3C)n2)s1	3.0	i	21.8	1.5	-43.5	-1.8
CCN(CC)C(=O)c1cccc(-c2csc(C(O)c3ccco3)n2)c1 (centres undefined)	nt	+	1.3	nt	nt	nt
CCN(CC(=O)NC(=O)NC1CCCCC1)Cc1nc2ccccc2c(=O)[nH]1	2.0	i	-0.9	-3.4	-1.9	-2.9
COc1ccc2c(-c3ccccc3)cc(SCC(N)=O)nc2c1	3.3	+	-2.7	-3.4	12.3	-7.5
COc1cc(NS(=O)(=O)c2ccc(NC(=O)CCC(=O)O)cc2)nc(OC)n1	-3.1	i	-4.8	-2.1	2.2	-0.3
Cc1cc(C)c2c(=O)cc(C(F)F)oc2c1	0.8	i	-2.1	0.2	-2.0	16.6*
C[C@@H]1CN([C@H](C)CO)C(=O)CCCn2nncc2CO[C@@H]1CN(C)S(=O)(=O)c1cccs1	nt	i	3.4	nt	nt	nt
Cc1nc(C)c(-c2nnc(-c3ccc(C(C)(C)C)cc3)o2)cc1C(=O)NN	0.0	+	0.0	-0.8	2.6	2.7
Cc1ccc(NC(=O)CSc2nnnn2-c2ccc3c(c2)OCO3)cc1C	-1.1	+	-5.2	10.9	16.6	-0.3
CC1CCc2c(sc(NC(=O)/C=C/c3cccs3)c2C(=O)O)C1 (centres undefined)	-2.2	i	-4.9	1.1	-1.6	-0.4
Cc1ccc(/C=C/C(=O)NCc2cccs2)o1	1.9	nt	3.8	0.9	4.2	37.5*
Nc1c(C(=O)OCC(=O)Nc2cccc([N+](=O)[O-])c2)[nH]c(=O)[nH]c1=O	nt	i	6.0	nt	nt	nt
O=C(NCCS(=O)(=O)N1CCN(c2ccccc2F)CC1)c1ccc2c(c1)OCO2	2.9	i	-2.6	-0.2	-3.0	-1.7
SMILES	PP5 inh	Myeloid diff MLP	NadD block	PP1 counter	core dimer inh	Fh CTSL1 inh
O=C(Nc1ccc(Cl)c([N+](=O)[O-])c1)Nc1nc2ccccc2s1	1.3	nt	nt	-2.7	10.3	-0.5
Cc1ccc(N2CC(C)Cn3c2nc2c3c(=O)[nH]c(=O)n2C)cc1C (centres undefined)	-0.5	nt	0.8	-1.9	0.4	-6.0
Cc1ccc(/C=C\c2nccc3c2[nH]c2ccccc23)cc1	-0.2	+	18.4	8.5	5.0	4.8
C/C=C/C=C\C(=O)Nc1cccc(C2=NOC3(C2)C[C@H](C(N)=O)N(C(=O)/C=C/C)C3)c1 (some centres undefined)	-0.9	i	0.9	2.4	48.1*	5.2
Cc1ccc(C)c(/C=C(\C(=O)O)c2ccc(S(=O)(=O)N3CCCCC3)s2)c1	0.7	i	9.6	4.1	57.1*	-1.6
N#C/C(=C\c1cc([N+](=O)[O-])c(N2CCCCC2)cc1N1CCCCC1)c1nn(-c2ccccc2)c(N)c1C#N	-0.4	i	41.9*	-5.1	10.1	-1.1
Cc1nn(-c2ccccc2)c(Cl)c1C1C(C#N)=C(N)OC2=C1C(=O)CC(C)(C)C2 (centres undefined)	0.2	i	0.4	4.6	-4.2	0.8
CC(=O)Nc1ccc(CNc2nc(NC(C)C)nc3cc(-c4ccccc4)sc23)cc1	nt	?	22.3	nt	nt	nt
COc1ccccc1C(=O)Nc1ccnn1C1CCN(C/C=C/c2ccc(F)cc2)CC1	3.6	+	1.4	0.4	10.9	-0.4
CCOC(=O)CN1C(=O)S/C(=C/c2ccc(OC)c([N+](=O)[O-])c2)C1=O	0.7	i	-6.2	-2.0	9.1	4.3
CNC(C)C(=O)NC(C(=O)NC(C)C(=O)NNc1ccccc1)C(C)C (centres undefined)	nt	i	-0.6	nt	nt	nt
CC(c1ccccc1)N1C(=O)/C(=C/c2ccncc2)SC1=S (centres undefined)	4.2	i	-9.0	17.1*	14.0	1.7
Nc1c(C(=O)Nc2ccc(S(=O)(=O)N3CCCC3)cc2)sc2nc3ccc(OC(F)(F)F)cc3cc12	1.2	i	27.7	3.2	63.0*	1.6
C[C@H](CO)N1C[C@H](C)[C@@H](CN(C)S(C)(=O)=O)Oc2ccc(N(C)C)cc2C1=O	nt	i	1.7	nt	nt	nt
O=c1[nH]c2ccccc2nc1/C=C/c1ccccc1	4.3	i	10.0	1.2	-0.2	1.2
COC(=O)C(C)NC(=S)N1CCN(c2c(F)cc3c(=O)c(C(=O)O)cn(C4CC4)c3c2OC)CC1C (centres undefined)	3.2	i	5.1	16.0*	3.5	-1.5
O=C(CCS(=O)(=O)c1ccc(Cl)cc1)N1CCCc2ccccc21	0.1	i	-6.1	-2.8	3.9	-4.8
COc1cccc(NC(=O)CN(C)CC(=O)Nc2ccc(C)c([N+](=O)[O-])c2)c1	3.4	+	-5.0	0.2	-4.1	-5.4

Screening results from PubChem BioAssay.
